# Measured values published in ChEMBL document CHEMBL1141402 (J Med Chem, 2007).
# The source made the active and inactive calls. Residues, ends and D or L forms follow the SMILES beside them.
# Assays:
# [1] = organism: Mus musculus; assay: Antinociceptive activity in Swiss Albino mouse assessed as effect on jumping by hot plate method at 10 ug; format: functional
# In short: (§1)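 Mice given peptide i.c.v. in 0.9% NaCl, then put on a 55 ± 0.5 °C hot plate 5 min later. Latencies to paw licking, rearing and jumping recorded with a 240 s cut-off and converted to %MPE against saline control latencies. 10 mice per group; one-way ANOVA with Student-Newman-Keuls post hoc.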
# [2] = organism: Mus musculus; assay: Antinociceptive activity in Swiss Albino mouse assessed as effect on rearing by hot plate method at 10 ug; format: functional; in short: as §1
# [3] = organism: Mus musculus; assay: Antinociceptive activity in Swiss Albino mouse assessed as effect on paw licking by hot plate method at 10 ug; format: functional; in short: as §1
# [4] = target: Mu-type opioid receptor (Homo sapiens, UniProt P35372); assay: Activity at mu opioid receptor assessed as increase in calcium level in CHO cells by aequorin luminescence based calcium assay; format: functional, cell-based
# Mu-type opioid receptor (Homo sapiens, UniProt P35372), sequence (P35372 whole entry): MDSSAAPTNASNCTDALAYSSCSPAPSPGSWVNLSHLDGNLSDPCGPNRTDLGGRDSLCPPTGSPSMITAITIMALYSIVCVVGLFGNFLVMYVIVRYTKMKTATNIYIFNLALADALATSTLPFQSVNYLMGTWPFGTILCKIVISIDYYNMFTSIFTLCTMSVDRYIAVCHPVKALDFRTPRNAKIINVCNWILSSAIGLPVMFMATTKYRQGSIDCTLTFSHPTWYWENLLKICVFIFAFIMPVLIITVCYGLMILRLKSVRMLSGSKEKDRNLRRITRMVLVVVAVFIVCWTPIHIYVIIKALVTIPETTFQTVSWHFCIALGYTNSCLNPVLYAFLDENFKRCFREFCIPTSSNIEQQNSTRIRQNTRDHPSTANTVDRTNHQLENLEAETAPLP
# [5] = target: T1, Delta-type opioid receptor (Homo sapiens, UniProt P41143); assay: Activity at delta opioid receptor assessed as increase in calcium level in CHO cells by aequorin luminescence based calcium assay; format: functional, cell-based
# T1 sequence (P41143 whole entry): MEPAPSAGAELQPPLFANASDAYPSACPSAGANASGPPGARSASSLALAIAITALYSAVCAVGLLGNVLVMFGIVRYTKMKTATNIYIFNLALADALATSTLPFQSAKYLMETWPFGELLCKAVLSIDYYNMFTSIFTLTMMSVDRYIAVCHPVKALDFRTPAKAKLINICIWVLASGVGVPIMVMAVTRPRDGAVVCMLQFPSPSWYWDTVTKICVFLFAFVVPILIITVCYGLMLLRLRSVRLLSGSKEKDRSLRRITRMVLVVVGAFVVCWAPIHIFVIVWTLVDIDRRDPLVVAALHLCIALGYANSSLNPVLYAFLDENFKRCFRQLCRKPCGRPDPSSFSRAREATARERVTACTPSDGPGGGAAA
# [6] = target: Delta-type opioid receptor (Mus musculus) (UniProt P32300); assay: (§2) Agonist activity at delta opioid receptor by inhibition of electrically evoked muscle contraction in isolated mouse vas deferens; format: functional, tissue-based
# Delta-type opioid receptor (Mus musculus), sequence (P32300 whole entry): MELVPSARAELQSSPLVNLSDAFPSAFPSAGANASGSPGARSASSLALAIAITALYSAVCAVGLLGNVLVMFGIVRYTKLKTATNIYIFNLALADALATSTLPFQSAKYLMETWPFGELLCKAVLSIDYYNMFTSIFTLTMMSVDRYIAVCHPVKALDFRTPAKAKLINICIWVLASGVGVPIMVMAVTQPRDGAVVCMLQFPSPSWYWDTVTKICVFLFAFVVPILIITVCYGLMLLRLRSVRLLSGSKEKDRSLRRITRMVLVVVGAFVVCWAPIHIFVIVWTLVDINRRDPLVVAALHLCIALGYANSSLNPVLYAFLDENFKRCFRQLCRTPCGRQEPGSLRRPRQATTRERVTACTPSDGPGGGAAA
# In short: (§3)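 Mouse vas deferens from adult male Swiss Webster mice (30-50 g), killed by cervical dislocation. Field stimulation used 1 ms pulse trains at 0.15 Hz. IC50 taken from the twitch-height reduction across doses.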
# [7] = target: Mu-type opioid receptor (Cavia porcellus, UniProt P97266); assay: Agonist activity at mu opioid receptor by inhibition of electrically evoked muscle contraction in guinea pig ileum; format: functional, tissue-based
# Mu-type opioid receptor (Cavia porcellus, UniProt P97266), sequence (P97266 whole entry): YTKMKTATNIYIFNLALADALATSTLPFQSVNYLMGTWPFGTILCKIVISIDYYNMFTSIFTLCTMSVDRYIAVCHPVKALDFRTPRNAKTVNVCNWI
# [8] = target: Mu-type opioid receptor (Rattus norvegicus, UniProt P33535); assay: Displacement of [3H]DAMGO from mu opioid receptor in rat brain membrane; format: cell membranes
# Mu-type opioid receptor (Rattus norvegicus, UniProt P33535), sequence (P33535 whole entry): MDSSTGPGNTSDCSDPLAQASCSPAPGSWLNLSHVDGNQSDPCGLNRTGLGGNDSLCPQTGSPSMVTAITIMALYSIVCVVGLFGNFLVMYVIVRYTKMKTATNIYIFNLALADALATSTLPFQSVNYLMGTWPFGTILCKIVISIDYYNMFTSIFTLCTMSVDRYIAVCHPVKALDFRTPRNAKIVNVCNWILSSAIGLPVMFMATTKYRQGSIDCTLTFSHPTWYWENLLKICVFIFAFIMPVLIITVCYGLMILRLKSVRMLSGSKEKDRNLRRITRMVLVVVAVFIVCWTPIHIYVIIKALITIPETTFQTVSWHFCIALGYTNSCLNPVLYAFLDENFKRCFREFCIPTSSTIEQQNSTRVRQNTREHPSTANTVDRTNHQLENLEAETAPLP
# In short: (§4)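 Rat brain membranes incubated for 2 h at 0 °C with [3H]DAMGO (0.72 nM; µ) or [3H]DSLET (0.78 nM; δ). IC50 read from log dose-displacement curves. […] Three to four determinations.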
# [9] = target: Delta-type opioid receptor (Rattus norvegicus, UniProt P33533); assay: Displacement of [3H]DSLET from delta opioid receptor in rat brain membrane; format: cell membranes; in short: as §4
# Delta-type opioid receptor (Rattus norvegicus, UniProt P33533), sequence (P33533 whole entry): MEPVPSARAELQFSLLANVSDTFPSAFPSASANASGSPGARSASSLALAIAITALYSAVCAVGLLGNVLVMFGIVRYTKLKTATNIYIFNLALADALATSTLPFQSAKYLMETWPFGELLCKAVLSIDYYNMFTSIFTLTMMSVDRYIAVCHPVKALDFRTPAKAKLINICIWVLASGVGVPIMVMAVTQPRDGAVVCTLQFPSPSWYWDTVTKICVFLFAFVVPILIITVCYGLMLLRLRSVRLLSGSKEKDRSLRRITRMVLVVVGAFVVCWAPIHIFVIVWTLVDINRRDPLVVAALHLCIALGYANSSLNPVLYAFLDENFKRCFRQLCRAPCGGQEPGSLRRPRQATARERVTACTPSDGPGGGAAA
# [10] = target: Delta-type opioid receptor (Mus musculus) (UniProt P32300); assay: Antagonist activity at delta opioid receptor by inhibition of DPDPE-induced muscle contraction in isolated mouse vas deferens; format: functional, tissue-based
# [11] = organism: Mus musculus; assay: Antagonist effect on endomorphin-2-induced rearing in Swiss Albino mouse by hot plate method; format: functional, organism-based
# In short: (§5)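 Mice dosed i.c.v. into the left lateral ventricle, drugs dissolved in 0.9% NaCl; test compound given against endomorphin-2 (3 µg/animal) or DAMGO. Placed on a 55 ± 0.5 °C hot plate 5 min after injection. Latencies to paw licking, rearing and jumping recorded with a 240 s cut-off and expressed as %MPE from control (saline) and test latencies. 10 mice per group; two-way ANOVA with Student-Newman-Keuls.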
# [12] = organism: Mus musculus; assay: Antagonist effect on endomorphin-2-induced jumping in Swiss Albino mouse by hot plate method; format: functional, organism-based; in short: as §5
# [13] = organism: Mus musculus; assay: Antagonist effect on DAMGO-induced rearing in Swiss Albino mouse by hot plate method; format: functional, organism-based; in short: as §5
# [14] = organism: Mus musculus; assay: Antagonist effect on DAMGO-induced jumping in Swiss Albino mouse by hot plate method; format: functional, organism-based; in short: as §5
# [15] = target: Mu-type opioid receptor (Cavia porcellus) (UniProt P97266); assay: Antagonist activity at mu opioid receptor by inhibition of TAPP-induced muscle contraction in guinea pig ileum; format: functional, tissue-based
# Mu-type opioid receptor (Cavia porcellus), sequence (P97266 whole entry): as the sequence (P97266 whole entry) above
# [16] = organism: Mus musculus; assay: Antagonist effect on endomorphin-2-induced paw licking in Swiss Albino mouse by hot plate method; format: functional, organism-based; in short: as §5
# [17] = organism: Mus musculus; assay: Antagonist effect on DAMGO-induced paw licking in Swiss Albino mouse by hot plate method; format: functional, organism-based; in short: as §5
# [18] = target: Mu-type opioid receptor (Cavia porcellus) (UniProt P97266); assay: Agonist activity at mu opioid receptor by inhibition of TAPP-induced muscle contraction in guinea pig ileum at upto 10 uM; format: functional, tissue-based
# In short: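 A 2-3 cm segment taken at least 10 cm from the ileocecal junction and mounted in a 20 mL bath of modified Krebs' buffer (NaCl 150, KCl 4.3, CaCl2 1.25, MgCl2 1.0, NaH2PO4 1.7, NaHCO3 25.0, glucose 11.0 mM). Buffer gassed with 95% O2/5% CO2 at 37 °C. Stimulated at 10 pulses/min, 4 ms each, with force-transducer recording. IC50 obtained by regression of the concentration-response curve.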
# [19] = target: Delta-type opioid receptor (Mus musculus, UniProt P32300); assay: as §2; format: functional, tissue-based; in short: as §3
# Delta-type opioid receptor (Mus musculus, UniProt P32300), sequence (P32300 whole entry): as the sequence (P32300 whole entry) above
# [20] = target: T1, Delta-type opioid receptor; assay: Antagonist activity against delta opioid receptor assessed as effect on deltorphin-2-induced calcium response in CHO cells by aequorin luminescence based calcium assay; format: functional, cell-based; details: read-out: pA2 (converted)
# In short: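 CHO cells expressing DOR and aequorin. Compounds in BSA medium, then 25 000 cells injected per well. Luminescence recorded for 30 s, cells lysed with 0.3% Triton X-100 and read for a further 15 s. Signal given as fractional luminescence (agonist peak over agonist plus lysis total), from concentration-response curves. Three independent experiments, each in duplicate.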
structure (smiles),measurement,setting,value
NC(=O)[C@H](Cc1ccccc1)NC(=O)[C@H](Cc1c[nH]c2ccccc12)NC(=O)[C@@H]1CCCN1C(=O)[C@@H](N)Cc1ccc(O)cc1 [ENDOMORPHIN-1],Activity,[1],40.8%
same,Activity,[2],12%
same,Activity,[3],5.99%
NC(=O)[C@@H](Cc1ccc2ccccc2c1)NC(=O)[C@H](Cc1c[nH]c2ccccc12)NC(=O)[C@@H]1CCCN1C(=O)[C@@H](N)Cc1ccc(O)cc1,EC50,[4],0.248 µM
same,EC50,[5],> 1 µM
same,IC30,[6],4.18 µM
same,Activity,[6]; filed as partial agonist,Partial agonist
same,IC50,[7],3.47 µM
Cc1cc(O)cc(C)c1C[C@H](N)C(=O)N1CCC[C@H]1C(=O)N[C@@H](Cc1c[nH]c2ccccc12)C(=O)N[C@H](Cc1ccc2ccccc2c1)C(N)=O (HELM PEPTIDE1{[Cc1cc(O)cc(C)c1C[C@H](N)C(=O)[*:2]].P.W.[O=C([C@@H](Cc1ccc2ccccc2c1)N[*:1])[*:2]].[am]}$$$$V2.0) [listing 1 of 2 here],Activity,[1],0.58%
same,Activity,[2],0.49%
same,Activity,[3],0.17%
Cc1cc(O)cc(C)c1C[C@H](N)C(=O)N1CCC[C@H]1C(=O)N[C@@H](Cc1c[nH]c2ccccc12)C(=O)N[C@H](Cc1ccc2ccccc2c1)C(N)=O (HELM PEPTIDE1{[Cc1cc(O)cc(C)c1C[C@H](N)C(=O)[*:2]].P.W.[O=C([C@@H](Cc1ccc2ccccc2c1)N[*:1])[*:2]].[am]}$$$$V2.0) [listing 2 of 2 here],EC50,[5],0.0293 µM
same,Ki,[8],0.00238 µM
Cc1cc(O)cc(C)c1C[C@H](N)C(=O)N1CCC[C@H]1C(=O)N[C@@H](Cc1ccccc1)C(=O)N[C@H](Cc1cccc2ccccc12)C(N)=O [listing 1 of 2 here],EC50,[5],0.00355 µM
same,Ki,[8],0.00124 µM
same,Ki,[9],0.0271 µM
Cc1cc(C[C@H](N)C(=O)N2CCC[C@H]2C(=O)N[C@@H](Cc2c[nH]c3ccccc23)C(=O)N[C@H](Cc2cccc3ccccc23)C(N)=O)cc(C)c1O,Ke,[10],62.4 nM
Cc1cc(C[C@H](N)C(=O)N2CCC[C@H]2C(=O)N[C@@H](Cc2ccccc2)C(=O)N[C@H](Cc2cccc3ccccc23)C(N)=O)cc(C)c1O,Activity,[11],Dose-dependent effect
same,Activity,[12],Dose-dependent effect
same,Activity,[13],Dose-dependent effect
same,Activity,[14],Dose-dependent effect
same,Ke,[15],14.9 nM
same,Activity,[16],Dose-dependent effect
same,Activity,[17],Dose-dependent effect
same,Ke,[10],227 nM
NC(=O)[C@@H](Cc1cccc2ccccc12)NC(=O)[C@H](Cc1c[nH]c2ccccc12)NC(=O)[C@@H]1CCCN1C(=O)[C@@H](N)Cc1ccc(O)cc1,EC50,[4],0.0821 µM
same,EC50,[5],> 1 µM
same,Activity,[6]; filed as partial agonist,Partial agonist
same,IC50,[7],4.18 µM
Cc1cc(O)cc(C)c1C[C@H](N)C(=O)N1CCC[C@H]1C(=O)N[C@@H](Cc1c[nH]c2ccccc12)C(=O)N[C@H](Cc1cccc2ccccc12)C(N)=O [listing 1 of 2 here],Activity,[1],23.2%
same,Activity,[2],10.6%
same,Activity,[3],5.35%
Cc1cc(O)cc(C)c1C[C@H](N)C(=O)N1CCC[C@H]1C(=O)N[C@@H](Cc1ccccc1)C(=O)N[C@H](Cc1cccc2ccccc12)C(N)=O [listing 2 of 2 here],Activity,[1],2.73%
same,Activity,[2],1.06%
same,Activity,[3],0.13%
Cc1cc(O)cc(C)c1C[C@H](N)C(=O)N1CCC[C@H]1C(=O)N[C@@H](Cc1ccccc1)C(=O)N[C@H](Cc1ccc2ccccc2c1)C(N)=O (HELM PEPTIDE1{[Cc1cc(O)cc(C)c1C[C@H](N)C(=O)[*:2]].P.F.[O=C([C@@H](Cc1ccc2ccccc2c1)N[*:1])[*:2]].[am]}$$$$V2.0),Activity,[11],Dose-dependent effect
same,Activity,[12],Dose-dependent effect
same,EC50,[5],0.0155 µM
same,Activity,[13],Dose-dependent effect
same,Activity,[1],1.54%
same,Activity,[14],Dose-dependent effect
same,Ke,[15],5.86 nM
same,Activity,[16],Dose-dependent effect
same,Ki,[8],0.00152 µM
same,Activity,[17],Dose-dependent effect
same,Activity,[2],0.18%
same,Ke,[10],250 nM
same,Activity,[18],inactive
same,Activity,[3],0.09%
NC(=O)[C@@H](Cc1cccc2ccccc12)NC(=O)[C@H](Cc1ccccc1)NC(=O)[C@@H]1CCCN1C(=O)[C@@H](N)Cc1ccc(O)cc1,EC50,[5],> 1 µM
same,Activity,[1],0.8%
same,Ke,[15],1250 nM
same,IC50,[19],> 10 µM
same,Activity,[2],0.31%
same,Activity,[3],0%
Cc1cc(O)cc(C)c1C[C@H](N)C(=O)N1CCC[C@H]1C(=O)N[C@@H](Cc1c[nH]c2ccccc12)C(=O)N[C@H](Cc1cccc2ccccc12)C(N)=O [listing 2 of 2 here],EC50,[4],0.00115 µM
same,Kb,[20],0.00257 µM
same,IC50,[7],0.0158 µM
Cc1cc(C[C@H](N)C(=O)N2CCC[C@H]2C(=O)N[C@@H](Cc2c[nH]c3ccccc23)C(=O)N[C@H](Cc2ccc3ccccc3c2)C(N)=O)cc(C)c1O,Activity,[11],Dose-dependent effect
same,Activity,[12],Dose-dependent effect
same,Activity,[13],Dose-dependent effect
same,Activity,[14],Dose-dependent effect
same,Ke,[15],8.27 nM
same,Activity,[16],Dose-dependent effect
same,Activity,[6]; filed as partial agonist,Partial agonist
same,Activity,[17],Dose-dependent effect
same,Activity,[18],inactive
NC(=O)[C@@H](Cc1ccc2ccccc2c1)NC(=O)[C@H](Cc1ccccc1)NC(=O)[C@@H]1CCCN1C(=O)[C@@H](N)Cc1ccc(O)cc1 (HELM PEPTIDE1{Y.P.F.[O=C([C@@H](Cc1ccc2ccccc2c1)N[*:1])[*:2]].[am]}$$$$V2.0),EC50,[5],> 1 µM
same,Activity,[1],2.5%
same,Ke,[15],1260 nM
same,Activity,[6],inactive
same,Activity,[2],0.09%
same,Activity,[3],0.13%
